From ChEMBL document CHEMBL5058577, “EUbOPEN Chemogenomics Library 2 (Multiplex)” (2022)

System: Fibroblast
Assay: Multiplex assay against human fibroblast
Format: toxicity, cell-based
In short: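 Phenotypes for tubulin, mitochondrial mass and membrane permeability are expressed as per cents of healthy-nucleus cells. Cells were stained live at seeding with Hoechst33342, BioTracker Green Microtubule Cytoskeleton Dye, MitoTracker Red and Annexin V Alexa Fluor 680, then imaged after compound addition on a CQ1 microscope at 37°C and 5% CO2. Machine-learning gating in CellPathfinder separated Hoechst high-intensity objects from normal cells, divided normal cells by nuclear state (healthy, pyknosed, fragmented) and divided pyknosed cells into mitotic or apoptotic.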

[1] = 12 h, 1 µM, compound concentration 1 uM, replicate 1
[2] = 12 h, 1 µM, compound concentration 1 uM, replicate 2
[3] = 12 h, 10 µM, compound concentration 10 uM, replicate 1
[4] = 12 h, 10 µM, compound concentration 10 uM, replicate 2
[5] = 24 h, 1 µM, compound concentration 1 uM, replicate 1
[6] = 24 h, 1 µM, compound concentration 1 uM, replicate 2
[7] = 24 h, 10 µM, compound concentration 10 uM, replicate 1
[8] = 24 h, 10 µM, compound concentration 10 uM, replicate 2
[9] = 48 h, 1 µM, compound concentration 1 uM, replicate 1
[10] = 48 h, 1 µM, compound concentration 1 uM, replicate 2
[11] = 48 h, 10 µM, compound concentration 10 uM, replicate 1
[12] = 48 h, 10 µM, compound concentration 10 uM, replicate 2

O=C1[C@H](Cc2ccc(O)cc2)N2C(=O)CCN(C(=O)NCc3ccccc3)[C@H]2CN1Cc1cccc2ccccc12
Population Apoptotic (%) [1]: 32%
Population Fragmented Nuclei (%) [1]: 18%
Population Healthy Nuclei (%) [1]: 57%
Population Hoechst High Intensity Objects (%) [1]: 3%
Population Membrane Permeable-Phenotype (%) [1]: 0%
Population Mitochondria Different-Phenotype (%) [1]: 11%
Population Mitotic Cells (%) [1]: 67%
Population Normal (%) [1]: 96%
Population Pyknosed Nuclei (%) [1]: 24%
Population Tubulin-Different-Phenotype (%) [1]: 47%
Total Cell Count [1]: 160
Population Apoptotic (%) [2]: 30%
Population Fragmented Nuclei (%) [2]: 27%
Population Healthy Nuclei (%) [2]: 45%
Population Hoechst High Intensity Objects (%) [2]: 2%
Population Membrane Permeable-Phenotype (%) [2]: 5%
Population Mitochondria Different-Phenotype (%) [2]: 13%
Population Mitotic Cells (%) [2]: 69%
Population Normal (%) [2]: 97%
Population Pyknosed Nuclei (%) [2]: 26%
Population Tubulin-Different-Phenotype (%) [2]: 58%
Total Cell Count [2]: 152
Population Apoptotic (%) [3]: 35%
Population Fragmented Nuclei (%) [3]: 18%
Population Healthy Nuclei (%) [3]: 58%
Population Hoechst High Intensity Objects (%) [3]: 8%
Population Membrane Permeable-Phenotype (%) [3]: 0%
Population Mitochondria Different-Phenotype (%) [3]: 24%
Population Mitotic Cells (%) [3]: 64%
Population Normal (%) [3]: 91%
Population Pyknosed Nuclei (%) [3]: 23%
Population Tubulin-Different-Phenotype (%) [3]: 84%
Total Cell Count [3]: 146
Population Apoptotic (%) [4]: 45%
Population Fragmented Nuclei (%) [4]: 23%
Population Healthy Nuclei (%) [4]: 45%
Population Hoechst High Intensity Objects (%) [4]: 9%
Population Membrane Permeable-Phenotype (%) [4]: 8%
Population Mitochondria Different-Phenotype (%) [4]: 15%
Population Mitotic Cells (%) [4]: 55%
Population Normal (%) [4]: 90%
Population Pyknosed Nuclei (%) [4]: 30%
Population Tubulin-Different-Phenotype (%) [4]: 83%
Total Cell Count [4]: 144
Population Apoptotic (%) [5]: 42%
Population Fragmented Nuclei (%) [5]: 16%
Population Healthy Nuclei (%) [5]: 62%
Population Hoechst High Intensity Objects (%) [5]: 3%
Population Membrane Permeable-Phenotype (%) [5]: 3%
Population Mitochondria Different-Phenotype (%) [5]: 7%
Population Mitotic Cells (%) [5]: 57%
Population Normal (%) [5]: 96%
Population Pyknosed Nuclei (%) [5]: 21%
Population Tubulin-Different-Phenotype (%) [5]: 49%
Total Cell Count [5]: 158
Population Apoptotic (%) [6]: 28%
Population Fragmented Nuclei (%) [6]: 30%
Population Healthy Nuclei (%) [6]: 47%
Population Hoechst High Intensity Objects (%) [6]: 2%
Population Membrane Permeable-Phenotype (%) [6]: 7%
Population Mitochondria Different-Phenotype (%) [6]: 8%
Population Mitotic Cells (%) [6]: 71%
Population Normal (%) [6]: 97%
Population Pyknosed Nuclei (%) [6]: 22%
Population Tubulin-Different-Phenotype (%) [6]: 58%
Total Cell Count [6]: 147
Population Apoptotic (%) [7]: 44%
Population Fragmented Nuclei (%) [7]: 15%
Population Healthy Nuclei (%) [7]: 62%
Population Hoechst High Intensity Objects (%) [7]: 10%
Population Membrane Permeable-Phenotype (%) [7]: 1%
Population Mitochondria Different-Phenotype (%) [7]: 44%
Population Mitotic Cells (%) [7]: 55%
Population Normal (%) [7]: 89%
Population Pyknosed Nuclei (%) [7]: 21%
Population Tubulin-Different-Phenotype (%) [7]: 83%
Total Cell Count [7]: 141
Population Apoptotic (%) [8]: 64%
Population Fragmented Nuclei (%) [8]: 25%
Population Healthy Nuclei (%) [8]: 47%
Population Hoechst High Intensity Objects (%) [8]: 7%
Population Membrane Permeable-Phenotype (%) [8]: 13%
Population Mitochondria Different-Phenotype (%) [8]: 21%
Population Mitotic Cells (%) [8]: 35%
Population Normal (%) [8]: 92%
Population Pyknosed Nuclei (%) [8]: 26%
Total Cell Count [8]: 137
Population Apoptotic (%) [9]: 62%
Population Fragmented Nuclei (%) [9]: 22%
Population Healthy Nuclei (%) [9]: 59%
Population Hoechst High Intensity Objects (%) [9]: 7%
Population Membrane Permeable-Phenotype (%) [9]: 2%
Population Mitochondria Different-Phenotype (%) [9]: 7%
Population Mitotic Cells (%) [9]: 37%
Population Normal (%) [9]: 92%
Population Pyknosed Nuclei (%) [9]: 17%
Population Tubulin-Different-Phenotype (%) [9]: 54%
Total Cell Count [9]: 164
Population Apoptotic (%) [10]: 54%
Population Fragmented Nuclei (%) [10]: 37%
Population Healthy Nuclei (%) [10]: 45%
Population Hoechst High Intensity Objects (%) [10]: 5%
Population Membrane Permeable-Phenotype (%) [10]: 5%
Population Mitochondria Different-Phenotype (%) [10]: 6%
Population Mitotic Cells (%) [10]: 45%
Population Normal (%) [10]: 94%
Population Tubulin-Different-Phenotype (%) [10]: 48%
Total Cell Count [10]: 135
Population Apoptotic (%) [11]: 85%
Population Fragmented Nuclei (%) [11]: 21%
Population Healthy Nuclei (%) [11]: 58%
Population Hoechst High Intensity Objects (%) [11]: 15%
Population Membrane Permeable-Phenotype (%) [11]: 0%
Population Mitochondria Different-Phenotype (%) [11]: 50%
Population Mitotic Cells (%) [11]: 14%
Population Normal (%) [11]: 84%
Population Pyknosed Nuclei (%) [11]: 20%
Population Tubulin-Different-Phenotype (%) [11]: 85%
Total Cell Count [11]: 124
Population Apoptotic (%) [12]: 66%
Population Fragmented Nuclei (%) [12]: 32%
Population Healthy Nuclei (%) [12]: 53%
Population Hoechst High Intensity Objects (%) [12]: 10%
Population Membrane Permeable-Phenotype (%) [12]: 5%
Population Mitochondria Different-Phenotype (%) [12]: 38%
Population Mitotic Cells (%) [12]: 33%
Population Normal (%) [12]: 89%
Population Pyknosed Nuclei (%) [12]: 14%
Population Tubulin-Different-Phenotype (%) [12]: 94%
Total Cell Count [12]: 119
